Reference: ChEMBL document CHEMBL1138097, “Lysine sulfonamides as novel HIV-protease inhibitors: Nepsilon-acyl aromatic alpha-amino acids” (Bioorg Med Chem Lett, 2006)

Assays:
[1] = target: Human immunodeficiency virus type 1 protease (Human immunodeficiency virus 1, UniProt Q72874); assay: Inhibition of HIV aspartyl protease
Summary of the method: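 Assayed on purified HIV protease with a fluorescence rate readout (RFU/min). IC50 was taken from a dose–response curve. Ki came from fitting initial rates (200–600 s) to a tight-binding equation that accounts for protease concentration. Values are means of at least two experiments.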

[2] = test system: Human immunodeficiency virus 1; assay: Antiviral activity against HIV1 NL4-3 in MT4 cells; format: functional, organism-based; conditions: Human immunodeficiency virus 1, NL4-3, MT4
Summary of the method: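 Whole-cell cytopathic assay in MT-4 cells infected with the molecular clone HIV-1 NL4-3. EC50 is the mean of at least two experiments.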

[3] = test system: Human immunodeficiency virus 1; assay: Antiviral activity against HIV1 multi PI resistant strain 4596; format: functional, organism-based; conditions: Human immunodeficiency virus 1, 4596
Summary of the method: (§1)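 EC50 values come from a whole-cell cytopathic anti-viral assay, reported as the mean of at least three experiments. For line 2, the multi-PI-resistant strain 4596 carries protease mutations 82T, 84V, 10R and 63P. For line 1, the saquinavir-resistant strain SaqR carries protease mutations 48V and 90M.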

[4] = test system: Human immunodeficiency virus 1; assay: Antiviral activity against HIV1 Saquinavir resistant strain SaqR; format: functional, organism-based; conditions: Human immunodeficiency virus 1, SaqR; summary of the method: as §1

| SMILES | IC50 [1] [nM] | EC50 [2] [nM] | EC50 [3] [nM] | EC50 [4] [nM] |
| --- | --- | --- | --- | --- |
| CC(C)CN([C@H](CO)CCCCNC(=O)[C@@H](NC(=O)OCc1ccccn1)C(c1ccccc1)c1ccccc1)S(=O)(=O)c1ccc(N)cc1 | 0.12 | 17 | 18 | 14 |
| CC(C)CN([C@H](CO)CCCCNC(=O)[C@@H](NC(=O)c1cccnc1)C(c1ccccc1)c1ccccc1)S(=O)(=O)c1ccc(N)cc1 | 0.68 | 39 | 25 | – |
| COC(=O)N[C@H](Cc1cccc2ccccc12)C(=O)NCCCC[C@@H](CO)N(CC(C)C)S(=O)(=O)c1ccc(N)cc1 | 1.2 | 120 | – | – |
| CC(C)CN([C@H](CO)CCCCNC(=O)[C@@H](NC(=O)c1ccc(O)cc1)C(c1ccccc1)c1ccccc1)S(=O)(=O)c1ccc(N)cc1 | 0.53 | 88 | 34 | – |
| CC(C)CN([C@H](CO)CCCCNC(=O)[C@@H](NC(=O)OCc1cccnc1)C(c1ccccc1)c1ccccc1)S(=O)(=O)c1ccc(N)cc1 | 0.48 | 18 | 18 | – |
| CC(C)CN([C@H](CO)CCCCNC(=O)[C@@H](NC(=O)c1ccc(O)c([N+](=O)[O-])c1)C(c1ccccc1)c1ccccc1)S(=O)(=O)c1ccc(N)cc1 | 0.56 | 55 | 35 | – |
| CC(C)CN([C@H](CO)CCCCNC(=O)[C@@H](NC(=O)c1ncccc1O)C(c1ccccc1)c1ccccc1)S(=O)(=O)c1ccc(N)cc1 | 0.9 | 153 | 186 | – |
| CC(C)CN([C@H](CO)CCCCNC(=O)[C@@H](NC(=O)c1ccccc1O)C(c1ccccc1)c1ccccc1)S(=O)(=O)c1ccc(N)cc1 | 0.63 | 64 | 134 | – |
| CC(C)CN([C@H](CO)CCCCNC(=O)[C@@H](NC(=O)N1CCOCC1)C(c1ccccc1)c1ccccc1)S(=O)(=O)c1ccc(N)cc1 | 0.51 | 78 | – | – |
| CC(C)CN([C@H](CO)CCCCNC(=O)[C@@H](NC(=O)OC(C)(C)C)C(c1ccccc1)c1ccccc1)S(=O)(=O)c1ccc(N)cc1 | 0.4 | 41 | 290 | – |
| CC(C)CN([C@H](CO)CCCCNC(=O)[C@@H](NC(=O)c1ccccn1)C(c1ccccc1)c1ccccc1)S(=O)(=O)c1ccc(N)cc1 | 0.46 | 68 | 161 | – |
| COC(=O)N[C@@H](C(=O)NCCCC[C@@H](CO)N(CC(C)C)S(=O)(=O)c1ccc(N)cc1)C(c1ccccc1)c1ccccc1 | 13 | 850 | – | – |
| CC(C)CN([C@H](CO)CCCCNC(=O)[C@@H](NC(=O)Cc1cccnc1)C(c1ccccc1)c1ccccc1)S(=O)(=O)c1ccc(N)cc1 | 0.24 | 194 | 128 | – |
| CC(C)CN([C@H](CO)CCCCNC(=O)[C@@H](NC(=O)c1ccc([N+](=O)[O-])c(O)c1)C(c1ccccc1)c1ccccc1)S(=O)(=O)c1ccc(N)cc1 | 0.33 | 16 | 10 | – |
| Cc1ncccc1C(=O)N[C@H](C(=O)NCCCC[C@@H](CO)N(CC(C)C)S(=O)(=O)c1ccc(N)cc1)C(c1ccccc1)c1ccccc1 | 0.4 | 42 | 36 | – |
| COC(=O)N[C@H](Cc1ccc2ccccc2c1)C(=O)NCCCC[C@@H](CO)N(CC(C)C)S(=O)(=O)c1ccc(N)cc1 | 1.2 | 258 | – | – |
| COC(=O)N[C@H](C(=O)NCCCC[C@@H](CO)N(CC(C)C)S(=O)(=O)c1ccc(N)cc1)C(c1ccccc1)c1ccccc1 [PPL-100] | 0.5 | – | 38 | 19 |
| COC(=O)N(C)[C@H](Cc1ccccc1)C(=O)NCCCC[C@@H](CO)N(CC(C)C)S(=O)(=O)c1ccc(N)cc1 | 6.5 | 1000 | – | – |

| SMILES | IC50 [1] [nM] | EC50 [2] [nM] | EC50 [3] [nM] | EC50 [4] [nM] |
| --- | --- | --- | --- | --- |
| CC(C)CN([C@H](CO)CCCCNC(=O)[C@@H](NC(=O)C1CCCCC1)C(c1ccccc1)c1ccccc1)S(=O)(=O)c1ccc(N)cc1 | < 3.8 | 93 | 186 | – |
| CC(C)CN([C@H](CO)CCCCNC(=O)[C@@H](N)C(c1ccccc1)c1ccccc1)S(=O)(=O)c1ccc(N)cc1 | 0.5 | 44 | 43 | – |
| COC(=O)N[C@H](Cc1ccccc1-c1ccccc1)C(=O)NCCCC[C@@H](CO)N(CC(C)C)S(=O)(=O)c1ccc(N)cc1 | 0.521 | 200 | – | – |
| CC(C)CN([C@H](CO)CCCCNC(=O)[C@@H](NC(=O)c1cccc(O)c1)C(c1ccccc1)c1ccccc1)S(=O)(=O)c1ccc(N)cc1 | 0.4 | 64 | 30 | – |
| CC(C)CN([C@H](CO)CCCCNC(=O)[C@@H](NC(=O)c1ccc[nH]1)C(c1ccccc1)c1ccccc1)S(=O)(=O)c1ccc(N)cc1 | 0.43 | 34 | 51 | – |
| COC(=O)N[C@H](C(=O)NCCCC[C@H](CO)N(CC(C)C)S(=O)(=O)c1ccc(N)cc1)C(c1ccccc1)c1ccccc1 | 25 | 3000 | – | – |
| CC(C)CN([C@H](CO)CCCCNC(=O)[C@@H](NC(=O)c1cnccc1O)C(c1ccccc1)c1ccccc1)S(=O)(=O)c1ccc(N)cc1 | 0.5 | – | – | – |
| COc1cc(C(=O)N[C@@H](C(=O)NCCCC[C@@H](CO)N(CC(C)C)S(=O)(=O)c2ccc(N)cc2)C(c2ccccc2)c2ccccc2)ccc1O | 0.5 | 14 | 23 | – |
| CC(C)CN([C@H](CO)CCCCNC(=O)[C@@H](NC(=O)C1CC1)C(c1ccccc1)c1ccccc1)S(=O)(=O)c1ccc(N)cc1 | 0.43 | 25 | 46 | 17 |
| CC(C)CN([C@H](CO)CCCCNC(=O)[C@@H](NC(=O)OCc1ccncc1)C(c1ccccc1)c1ccccc1)S(=O)(=O)c1ccc(N)cc1 | 0.39 | 20 | 13 | 4 |
| COC(=O)N[C@H](Cc1ccccc1)C(=O)NCCCC[C@@H](CO)N(CC(C)C)S(=O)(=O)c1ccc(N)cc1 | 12 | 2000 | – | – |
| CC(C)CN([C@H](CO)CCCCNC(=O)[C@@H](NC(=O)c1ccncc1)C(c1ccccc1)c1ccccc1)S(=O)(=O)c1ccc(N)cc1 | 0.65 | 32 | 26 | – |
| CC(=O)N[C@H](C(=O)NCCCC[C@@H](CO)N(CC(C)C)S(=O)(=O)c1ccc(N)cc1)C(c1ccccc1)c1ccccc1 | 1.5 | 66 | 66 | – |
| COC(=O)N[C@H](CCc1ccccc1)C(=O)NCCCC[C@@H](CO)N(CC(C)C)S(=O)(=O)c1ccc(N)cc1 | 40 | 9000 | – | – |
| COC(=O)N[C@@H](C(=O)NCCCC[C@@H](CO)N(CC(C)C)S(=O)(=O)c1ccc(N)cc1)c1ccccc1 | > 300 | – | – | – |
| CC(C)CN([C@H](CO)CCCCNC(=O)[C@@H](NC(=O)N(C)C)C(c1ccccc1)c1ccccc1)S(=O)(=O)c1ccc(N)cc1 | 0.44 | 62 | 56 | – |
| COC(=O)N[C@@H](C(=O)NCCCC[C@H](CO)N(CC(C)C)S(=O)(=O)c1ccc(N)cc1)C(c1ccccc1)c1ccccc1 | > 300 | > 100000 | – | – |
